# Results published in ChEMBL document CHEMBL1128221 (J Med Chem, 1995).
# Activity calls are given as the source filed them. The calls are words filed in the database; no cut-off is given here.
# What was measured:
# [1] = target: T1, Carboxypeptidase G2 (Pseudomonas aeruginosa (strain ATCC 15692 / PAO1 / 1C / PRS 101 / LMG12228)) (UniProt Q9I056); test: Ratio of kcat/Km for carboxypeptidase G2; Not substrate
# T1 sequence (whole entry): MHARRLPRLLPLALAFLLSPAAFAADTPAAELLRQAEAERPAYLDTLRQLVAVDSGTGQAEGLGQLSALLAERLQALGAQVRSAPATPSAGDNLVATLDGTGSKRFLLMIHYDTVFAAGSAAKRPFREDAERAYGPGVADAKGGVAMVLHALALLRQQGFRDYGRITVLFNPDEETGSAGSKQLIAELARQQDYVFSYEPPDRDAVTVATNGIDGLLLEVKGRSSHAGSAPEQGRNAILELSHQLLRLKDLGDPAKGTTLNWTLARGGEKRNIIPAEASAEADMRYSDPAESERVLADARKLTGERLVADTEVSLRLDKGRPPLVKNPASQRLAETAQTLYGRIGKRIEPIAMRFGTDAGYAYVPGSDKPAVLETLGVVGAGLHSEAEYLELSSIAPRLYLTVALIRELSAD
# Summary of the method: (§1)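 CPG2 cleavage of the glutamate oxycarbonyl/carbamoyl bond was followed spectrophotometrically. Prodrug and drug were scanned at 200–350 nm, and the wavelength of maximal absorbance difference was chosen. Initial rates of conversion were measured over a range of prodrug and CPG2 concentrations. KM and Vmax came from Michaelis–Menten fits. kcat was Vmax divided by the CPG2 concentration in the reaction.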
# [2] = target: T1, Carboxypeptidase G2 (Pseudomonas aeruginosa (strain ATCC 15692 / PAO1 / 1C / PRS 101 / LMG12228)); test: (§2) Ability to act as substrate for Carboxypeptidase G2; Not substrate; summary of the method: as §1
# LoVo = test: Cytotoxicity against colorectal tumor cell line LoVo 1 hour after incubation.; type: functional, cell-based; details: Homo sapiens
# Summary of the method: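 LoVo colorectal cells (2.5 × 10^3/well) were exposed to a range of prodrug or parent drug concentrations for 1 h, then washed. The cells were grown a further 3 days at 37 °C, fixed, and stained with sulforhodamine B to measure cellular protein. Treated wells were compared with untreated controls to give IC50. The ratio is prodrug IC50 over drug IC50.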
# [3] = Half life was reported; type: ADME
# Summary of the method: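 Hydrolysis of the chloroethyl mustard groups was measured in phosphate buffer, pH 7.4, at 37 °C. Products were separated by HPLC on a 25 cm ODS column. t1/2 was calculated with a standard kinetic program. The method was not applied to bromo, iodo or mesyl mustards.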
# [4] = target: T1, Carboxypeptidase G2 (Pseudomonas aeruginosa (strain ATCC 15692 / PAO1 / 1C / PRS 101 / LMG12228)); test: (§3) Ability to act as substrate for Carboxypeptidase G2; summary of the method: as §1
# [5] = target: T1, Carboxypeptidase G2 (Pseudomonas aeruginosa (strain ATCC 15692 / PAO1 / 1C / PRS 101 / LMG12228)); test: Ratio of kcat/Km for carboxypeptidase G2 activity; summary of the method: as §1
# [6] = target: T1, Carboxypeptidase G2 (Pseudomonas aeruginosa (strain ATCC 15692 / PAO1 / 1C / PRS 101 / LMG12228)); test: Ratio of kcat/Km for carboxypeptidase G2; unstable; summary of the method: as §1
# [7] = target: T1, Carboxypeptidase G2 (Pseudomonas aeruginosa (strain ATCC 15692 / PAO1 / 1C / PRS 101 / LMG12228)); test: (§4) Ability to act as substrate for Carboxypeptidase G2; unstable; summary of the method: as §1
# [8] = substrate: O=C(O)CC[C@H](NC(=O)Oc1ccc(N(CCCl)CCCl)c(F)c1)C(=O)O; test: as §4; summary of the method: as §1
# [9] = substrate: O=C(O)CC[C@H](NC(=O)Oc1ccc(N(CCCl)CCCl)c(Cl)c1)C(=O)O; test: as §2; summary of the method: as §1
# [10] = substrate: O=C(O)CC[C@H](NC(=O)Oc1ccc(N(CCBr)CCBr)c(F)c1)C(=O)O; test: as §2; summary of the method: as §1
# [11] = substrate: O=C(O)CC[C@H](NC(=O)Oc1ccc(N(CCI)CCI)c(F)c1)C(=O)O; test: as §2; summary of the method: as §1
# [12] = substrate: O=C(O)CC[C@H](NC(=O)Nc1ccc(N(CCBr)CCBr)c(F)c1)C(=O)O; test: as §3; summary of the method: as §1
# [13] = substrate: O=C(O)CC[C@H](NC(=O)Nc1ccc(N(CCCl)CCCl)c(Cl)c1)C(=O)O; test: as §3; summary of the method: as §1
# [14] = substrate: O=C(O)CC[C@H](NC(=O)Oc1ccc(N(CCBr)CCBr)cc1)C(=O)O; test: as §3; summary of the method: as §1
# [15] = substrate: O=C(O)CC[C@H](NC(=O)Oc1ccc(N(CCI)CCI)cc1)C(=O)O; test: as §3; summary of the method: as §1
# [16] = substrate: Cc1cc(OC(=O)N[C@@H](CCC(=O)O)C(=O)O)ccc1N(CCCl)CCCl; test: as §3; summary of the method: as §1
# [17] = substrate: O=C(O)CC[C@H](NC(=O)Oc1ccc(N(CCCl)CCCl)cc1Cl)C(=O)O; test: as §3; summary of the method: as §1
# [18] = substrate: CC(C)c1cc(OC(=O)N[C@@H](CCC(=O)O)C(=O)O)ccc1N(CCCl)CCCl; test: as §3; summary of the method: as §1
# [19] = substrate: O=C(O)CC[C@H](NC(=O)Nc1ccc(N(CCCl)CCCl)c(F)c1)C(=O)O; test: as §3; summary of the method: as §1
# [20] = substrate: Cc1cc(N(CCCl)CCCl)ccc1OC(=O)N[C@@H](CCC(=O)O)C(=O)O; test: as §3; summary of the method: as §1
# [21] = substrate: N#Cc1cc(NC(=O)N[C@@H](CCC(=O)O)C(=O)O)ccc1N(CCCl)CCCl; test: as §3; summary of the method: as §1
Molecule,IC50 (LoVo),half-life [3],k cat [4],Ratio [5],further results
O=C(O)CC[C@H](NC(=O)Oc1ccc(N(CCI)CCI)c(F)c1)C(=O)O,24.5 µM,–,–,–,Ratio [1]: inactive; k cat [2]: Not substrate
O=C(O)CC[C@H](NC(=O)Oc1ccc(N(CCCl)CCCl)c(Cl)c1)C(=O)O,9.4 µM,1.7 min,–,–,Ratio [1]: inactive; k cat [2]: Not substrate
CC(C)c1cc(OC(=O)N[C@@H](CCC(=O)O)C(=O)O)ccc1N(CCCl)CCCl,36.7 µM,2.2 min,12.6 s⁻¹,0.2,–
O=C(O)CC[C@H](NC(=O)Oc1ccc(N(CCCl)CCCl)cc1Cl)C(=O)O,86.7 µM,186 min,50.5 s⁻¹,0.7,–
O=C(O)CC[C@H](NC(=O)Nc1ccc(N(CCCl)CCCl)c(Cl)c1)C(=O)O,330 µM,2.8 min,9.4 s⁻¹,7.8,–
O=C(O)CC[C@H](NC(=O)Nc1ccc(N(CCCl)CCCl)c(F)c1)C(=O)O,> 500 µM,6.8 min,9.3 s⁻¹,3.4,–
O=C(O)CC[C@H](NC(=O)Nc1ccc(N(CCBr)CCBr)c(F)c1)C(=O)O,298 µM,–,14.5 s⁻¹,2.7,–
N#Cc1cc(NC(=O)N[C@@H](CCC(=O)O)C(=O)O)ccc1N(CCCl)CCCl,> 500 µM,61 min,8.4 s⁻¹,1,–
O=C(O)CC[C@H](NC(=O)Oc1ccc(N(CCBr)CCBr)cc1)C(=O)O,9.4 µM,–,60 s⁻¹,–,–
O=C(O)CC[C@H](NC(=O)Oc1ccc(N(CCI)CCI)cc1)C(=O)O,47.2 µM,–,29.5 s⁻¹,14.8,–
O=C(O)CC[C@H](NC(=O)Oc1ccc(N(CCBr)CCBr)c(F)c1)C(=O)O,46.2 µM,–,–,–,Ratio [1]: inactive; k cat [2]: Not substrate
Cc1cc(N(CCCl)CCCl)ccc1OC(=O)N[C@@H](CCC(=O)O)C(=O)O,437 µM,33 min,13 s⁻¹,0.6,–
Cc1cc(OC(=O)N[C@@H](CCC(=O)O)C(=O)O)ccc1N(CCCl)CCCl,116 µM,1.6 min,30 s⁻¹,2.3,–
O=C(O)CC[C@H](NC(=O)Oc1ccc(N(CCCl)CCCl)c(F)c1)C(=O)O,53 µM,19 min,–,–,Ratio [6]: Unstable; k cat [7]: Unstable
"Carboxypeptidase G2 (Pseudomonas aeruginosa (strain ATCC 15692 / PAO1 / 1C / PRS 101 / LMG12228)), Q9I056 (protein) MHARRLPRLLPLALAFLLSPAAFAADTPAAELLRQAEAERPAYLDTLRQLVAVDSGTGQAEGLGQLSALLAERLQALGAQVRSAPATPSAGDNLVATLDGTGSKRFLLMIHYDTVFAAGSAAKRPFREDAERAYGPGVADAKGGVAMVLHALALLRQQGFRDYGRITVLFNPDEETGSAGSKQLIAELARQQDYVFSYEPPDRDAVTVATNGIDGLLLEVKGRSSHAGSAPEQGRNAILELSHQLLRLKDLGDPAKGTTLNWTLARGGEKRNIIPAEASAEADMRYSDPAESERVLADARKLTGERLVADTEVSLRLDKGRPPLVKNPASQRLAETAQTLYGRIGKRIEPIAMRFGTDAGYAYVPGSDKPAVLETLGVVGAGLHSEAEYLELSSIAPRLYLTVALIRELSAD",–,–,–,–,Km [8]: Unstable; Km [9]: Not substrate; Km [10]: Not substrate; Km [11]: Not substrate; Km [12]: 5.4 µM; Km [13]: 1.2 µM; Km [14]: 6.2 µM; Km [15]: 2 µM; Km [16]: 13 µM; Km [17]: 76.5 µM; Km [18]: 56 µM; Km [19]: 2.7 µM; Km [20]: 23.5 µM; Km [21]: 8.3 µM
